RORa activator – activates the human nuclear receptor RORA. activation, % at 10 µM. hit rate 1.5% among 65,000. CHO-K1 Gal4-RORA LBD luciferase reporter, luminescence; percent increase over mock-subtracted basal signal;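 active = activation above the mean of all tested compounds plus 3 SD, cut at about 49% in these data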;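 note: 0% = DMSO-treated RORA cells and 100% = added signal equal to DMSO minus mock-transfected cells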
SF1 activator – SF-1 (human) activation | Q13285 | CHO-K1 Gal4-SF-1 LBD luciferase reporter; % increase over DMSO SF-1-specific signal | activation, % at 10 µM | hit rate 1.9% among 65,000 | AID 522;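 active = activation above the mean activation of all tested compounds plus 3 SD, cut at about 50% in these data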
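material = CHO-K1 cells with Gal4–hSF-1 LBD chimera plus Gal4-driven luciferase | compound = 10 µM single point, 1% DMSO | incubation = 20 h compound exposure at 37 °C after 1 h cell settling | measured by = SteadyLite luciferase luminescence | evaluation = percent activation relative to DMSO median and mock-transfected background | control set = DMSO negative control and −SF1 background wells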
ERa SRC1 pot – enhances coactivator binding to human estrogen receptor alpha | coactivator binding (% of control), % at 25.6 µM | hit rate 1.3% among 86,000 | P03372 | TR-FRET ERalpha-LBD/SRC-Cy5 coactivator binding, 2 h; 100 = basal binding, no effect; in the data active = activity above about 200%;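 note: binding measured in presence of low estradiol as agonist stimulus; 0% = peptide alone without receptor and 100% = receptor with peptide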
ERa SRC1 inh – blocks coactivator binding to human estrogen receptor alpha | TR-FRET ER-alpha LBD / SRC-1 peptide, estradiol-bound | hit rate 1.7% among 86,000 | inhibition, % at 25.6 µM | P03372; in the data active = inhibition above about 50%;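 note: 0% = receptor plus peptide control and 100% = peptide only without receptor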
ERb SRC1 inh – ER-beta (human) coactivator binding inhibition; inhibition, % at 25.6 µM; hit rate 1.3% among 86,000; TR-FRET ER-beta LBD / SRC1-Cy5 peptide binding; receptor agonist-loaded with 1 µM estradiol;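 active = compounds whose percent inhibition of the receptor-coactivator binding signal exceeds about 50% in the single-dose screen, limit read from the data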;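 note: 0% = receptor plus peptide wells without compound and 100% = peptide-only wells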
Target sequence (Q92731 whole entry, looked up, the tested form may be a part): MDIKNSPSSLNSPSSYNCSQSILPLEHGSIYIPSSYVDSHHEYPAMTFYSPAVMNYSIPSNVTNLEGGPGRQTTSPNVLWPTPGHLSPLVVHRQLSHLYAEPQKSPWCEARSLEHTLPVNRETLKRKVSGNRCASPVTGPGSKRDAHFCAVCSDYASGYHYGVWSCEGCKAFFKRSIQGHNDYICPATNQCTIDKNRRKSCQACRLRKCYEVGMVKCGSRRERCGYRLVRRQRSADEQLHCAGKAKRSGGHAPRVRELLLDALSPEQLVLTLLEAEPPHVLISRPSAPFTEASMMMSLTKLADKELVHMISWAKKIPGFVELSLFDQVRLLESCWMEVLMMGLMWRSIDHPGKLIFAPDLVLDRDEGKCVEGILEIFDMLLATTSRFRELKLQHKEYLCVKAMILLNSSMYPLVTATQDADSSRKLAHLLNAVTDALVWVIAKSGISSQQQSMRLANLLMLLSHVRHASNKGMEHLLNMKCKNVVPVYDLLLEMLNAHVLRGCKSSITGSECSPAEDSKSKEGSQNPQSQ
BAP1 inh – blocks human BAP1 ubiquitin-AMC hydrolysis | recombinant BAP1, Ub-AMC hydrolysis fluorescence kinetic; active compounds read low | hit rate 0.48% among 72,000 | calls only at 20 µM;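 active = activity remaining at or below 50% of control, provided the compound also passes the data quality filters; inactive = the rest, including low values that fail the filters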;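 note: 100% = DMSO wells rate and 0% = substrate alone blank rate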
* hit, by the source's call; i = inactive; . = no result given; + = active, no number; [ ] = dose if it differs, or a comment. Shown are actives, neighbours in structure and some others; about 5.1% of the full set was active somewhere.

SMILES	RORa activator	SF1 activator	ERa SRC1 pot	ERa SRC1 inh	ERb SRC1 inh	BAP1 inh
CCC(=O)Nc1cccc(NC(=O)c2cc3ccccc3o2)c1	58*	25	127	-2	6	i
O=C(NCc1ccco1)c1ccc(Cn2c(=O)c3ccccc3n(Cc3ccc(Cl)cc3)c2=O)cc1	.	.	139	9	16	.
CSc1cccc(NC(=O)Nc2ccccc2)c1	63*	50*	89	5	4	i
Cc1cc(-c2ccc(Cl)cc2)c(C#N)c(N)n1	.	.	285*[fluorescence artefact?]	39	32	.
Cc1cc(=O)[nH]c(SCC(=O)Nc2ccc(C(=O)O)cc2)n1	.	.	94	-6	-5	.
CCc1ccc(CCC(=O)Nc2ccc(C)c(C)c2)o1	19	56*	.	.	.	i
COC(=O)c1ccc(COc2ccc3c(C)c(C)c(=O)oc3c2C)o1	-30	11	444*[fluorescence artefact?]	7	13	.
COc1cc(C(=O)Nc2nc3c(s2)CC(C)CC3)cc(OC)c1OC (configuration not stated)	.	.	.	.	.	i
COC(=O)c1ccc2c(=O)n(CCCCCC(=O)NCc3ccc4c(c3)OCO4)c(=O)[nH]c2c1	.	.	78	88*	43	.
COc1ccc(OCCc2nnc(N)s2)cc1	.	.	112	6	-4	.
C=CCn1c(=N)n(CCO)c2ccccc21	.	.	.	.	.	i
CCCOc1ccc(N)cc1N	2	-29	-3	99*[fluorescence artefact?]	99*[fluorescence artefact?]	i
COc1ccc(C=Cc2ccc([N+](=O)[O-])cc2)cc1	.	.	.	.	.	i
c1coc(-c2nc(-c3ccco3)c(-c3ccco3)nc2-c2ccco2)c1	5	-8	10	87*[fluorescence artefact?]	85*[fluorescence artefact?]	.
COc1ccc(CC(=O)Nc2c3c(nn2-c2cccc(C)c2C)CS(=O)(=O)C3)cc1	4	8	117	3	-5	i
CCCCN(C(=O)NC(=O)Nc1cc(C)ccc1C)S(C)(=O)=O	-12	6	104	0	91*[fluorescence artefact?]	i
CN1CCCN(C2CC(=O)N(c3ccc(Br)cc3)C2=O)CC1 (configuration not stated)	.	.	.	.	.	i
COc1ccccc1C(=O)Nc1nc(-c2ccc(S(=O)(=O)N3CCOCC3)cc2)cs1	.	.	399*[fluorescence artefact?]	1	3	.
COC(=O)c1ccc(Cl)c(NC(=O)NC2CCCCC2)c1	-3	11	244*[fluorescence artefact?]	44	27	i
CCCCCCCCCCCCC/C=C/C(O)C(N)CO (configuration not stated)	.	.	.	.	.	+
COc1cccc(-n2c(SCC(N)=O)nc3c([nH]c4ccccc43)c2=O)c1	10	18	633*[fluorescence artefact?]	4	-6	.
CC(C)C(C)(O)C#CCN1CCOCC1 (configuration not stated)	.	.	.	.	.	i
Fc1ccc(CNc2nc3ccccc3n3cnnc23)cc1	.	.	306*[fluorescence artefact?]	84*	1	.
CC(C)(C)c1ccc(S(=O)(=O)N2CCN(c3ccc([N+](=O)[O-])cc3)CC2)cc1	.	.	.	.	.	i
COc1cccc(OCc2nnc(SCC(=O)OCc3ccccc3)o2)c1	49*	7	98	-2	-2	i
SMILES	RORa activator	SF1 activator	ERa SRC1 pot	ERa SRC1 inh	ERb SRC1 inh	BAP1 inh
COc1ccc(NC(=O)Nc2cccc(OC)c2)cc1	68*	35	.	.	.	i
CCCOc1ccccc1NC(=O)c1ccc(N)cc1	18	-2	104	-6	-8	i
CCc1ccccc1NC(=O)CSc1nc2c(c(-c3ccco3)c1C#N)CCCC2	-17	2	301*[fluorescence artefact?]	10	11	i
CCOc1ccccc1NC(=O)CSc1ncnc2c1oc1ccccc12	-2	11	274*[fluorescence artefact?]	31	41	i
COc1ccc(CNc2ccc3c(c2)nc(C)n3C)cc1	38	79*	103	-5	10	i
CSc1ccccc1NC(=O)c1noc2c1CCC2	4	8	52	92*[fluorescence artefact?]	86*	i
COC(=O)c1cccc(C(=O)Nc2ccc(C)cc2)n1	23	50*	94	-9	-9	i
CCc1nc(N)nc(N)c1-c1ccc(Cl)cc1	-22	0	246*	2	9	i
Clc1ccc(-c2cn3nc(-c4ccccc4)sc3n2)cc1	.	.	.	.	.	i
COc1cc(C2=NOC(C(=O)NCc3ccco3)C2)cc(OC)c1OC (configuration not stated)	82*	55*	107	-10	-8	i
O=C(COc1cccc(Cl)c1)Nc1nc(-c2ccc(S(=O)(=O)N3CCOCC3)cc2)cs1	.	.	202*	-1	7	.
C=CCn1c(=O)c(C(=O)Nc2ccc(O)cc2)c(O)c2ccccc21	.	.	.	.	.	i
O=C(CCc1ccc(S(=O)(=O)N2CCOCC2)cc1)OCc1nc2ccccc2s1	10	59*	107	3	1	i
COc1ccc(-n2c(SCC(=O)c3c(N)n(C)c(=O)n(C)c3=O)nc3ccccc32)cc1	1	2	73	11	15	i
Cc1ccc(-c2nnc(N)s2)cc1C	.	.	.	.	.	i
O=C(NCCN1CCCCCC1)c1ccc(CS(=O)(=O)c2ccc(Br)cc2)o1	3	10	66	81*[fluorescence artefact?]	50	i
CC1CCC2C(=O)N(c3ccc(OC(=O)c4ccccc4Br)cc3)C(=O)C2C1 (configuration not stated)	.	.	.	.	.	i
O=C(Nc1ccc2c(c1)C(=O)N(c1cccc(O)c1)C2=O)c1ccc(Br)cc1	.	.	.	.	.	i
COC(=O)c1ccc(CC(=O)c2c(C)cc(O)cc2O)o1	-9	-6	75	35	52*	i
COc1ccc(-c2nnc(SCc3nnc(-c4ccccc4)o3)n2C)cc1OC	53*	12	98	8	5	i
CC(=O)Nc1cccc(NC(=O)c2ccccc2Br)c1	.	.	.	.	.	i
COC(=O)C1=C(C)NC2=C(C(=O)CCC2)C1c1ccccc1OC (configuration not stated)	.	.	.	.	.	i
COc1cc(NS(=O)(=O)c2ccc(NC(=O)c3ccccc3OC)cc2)nc(OC)n1	.	.	.	.	.	i
Cc1nnc2sc(-c3ccc(NC(=O)c4cccnc4)cc3)nn12	14	15	81	3	-1	.

Screens from PubChem BioAssay.
